These results are taken from ChEMBL document CHEMBL3272179, “Synthetic metabolites of neurohypophyseal hormones. (Des-9-glycinamide)oxytocin and (des-9-glycinamide, des-8-leucine)oxytocin” (1976).

Calls of active or inactive are those of the source. The calls are words filed in the database; no cut-off is given here. Positions of bridges follow the written chain, without caps; N, C: chain ends. Residues, ends and D or L forms follow the SMILES beside them.

A short description of assay [1]: Oxytocic activity in uterine horns of rat […]. Format: functional. The method in brief: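 Six isolated uterine horns from three rats in natural estrus, with estrus confirmed by vaginal smear on the assay morning. Holton method as modified by Munsick, in Mg2+-free van Dyke-Hastings bathing solution. Four-point design or matches against USP Posterior Pituitary Reference Standard.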

For assay [2], the system named is Rattus norvegicus. The assay is described as follows: Antidiuretic activity in inactin- and ethanol-anesthetized, hydrated Sprague-Dawley rat assessed as maximal depression of rate of urine flow. The assay is classed as functional. The method in brief:
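Six male Sprague-Dawley rats, anesthetized with Inactin and ethanol and hydrated. Method of Jeffers et al. as modified by Sawyer. The effective response was the maximal depression of urine flow rate. Four-point design or matches against USP Posterior Pituitary Reference Standard.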

The subject of assay [3] is Gallus gallus. Nature of the assay: Inhibition of oxytocin-induced vasodepressor activity in conscious chicken. The assay is classed as functional, organism-based. The gist of the method:
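Analog and oxytocin injected simultaneously into conscious chickens (minimum three), procedure of Coon. Oxytocin held at 5×10^-11 mol while analog dose was raised stepwise to 5×10^-4 mol. Read-out was inhibition of the oxytocin vasodepressor response.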

The subject of assay [4] is Rattus norvegicus. Nature of the assay: Pressor activity in atropinized and urethane-anesthetized rat at 1 mg. Format: functional, organism-based. The gist of the method:
(§1)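 Minimum of five atropinized, urethane-anesthetized male rats, following U.S. Pharmacopeia procedures. Tested for agonist and antagonist activity at single doses up to 1 mg. USP Posterior Pituitary Reference Standard used as reference.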

The subject of assay [5] is Anura. Nature of the assay: Hydroosmotic activity in toad urinary bladder assessed as water transport. The assay is classed as functional. The gist of the method: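 Water transport across toad urinary bladder measured by Bentley's method as modified by Eggena et al. At least five animals. Four-point design or matches against USP Posterior Pituitary Reference Standard.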

Assay [6] deals with Gallus gallus. The assay is described as follows: Vasodepressor activity in conscious chicken. The assay is classed as functional. The method in brief: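 Conscious chickens, minimum three, procedure of Coon. Tested for agonist activity at up to 1 mg analog per injection. Four-point design or matches against USP Posterior Pituitary Reference Standard.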
Assay [7] has as its system Rattus norvegicus. Nature of the assay: Pressor activity in atropinized and urethane-anesthetized rat. The assay is classed as functional. The gist of the method: as §1

Take `CC[C@H](C)[C@@H]1NC(=O)[C@H](Cc2ccc(O)cc2)NC(=O)[C@@H](N)CSSC[C@@H](C(=O)N2CCC[C@H]2C(=O)N[C@@H](CC(C)C)C(=O)O)NC(=O)[C@H](CC(N)=O)NC(=O)[C@H](CCC(N)=O)NC1=O` (H-CYIQNCPL-OH; disulfide 1-6): the Activity in assay [1] turned out to be 2.4 U/mg; in assay [2] it was 0.08 U/mg; in assay [5], 4 ×10⁻⁹ M. Also, the inhibition result in assay [3] is “Active”. Also, the result in assay [4] was inactive.

`CC[C@H](C)[C@@H]1NC(=O)[C@H](Cc2ccc(O)cc2)NC(=O)[C@@H](N)CSSC[C@@H](C(=O)N2CCC[C@H]2C(=O)N[C@@H](CC(C)C)C(=O)NCC(N)=O)NC(=O)[C@H](CC(N)=O)NC(=O)[C@H](CCC(N)=O)NC1=O` [OXYTOCIN]: the Activity in assay [1] is 546 U/mg; in assay [6], 507 U/mg; in assay [7], 3.1 U/mg; in assay [2] it was 2.1 U/mg; in assay [5], 2.3 ×10⁻⁹ M.

On to `CC[C@H](C)[C@@H]1NC(=O)[C@H](Cc2ccc(O)cc2)NC(=O)[C@@H](N)CSSC[C@@H](C(=O)N2CCC[C@H]2C(=O)O)NC(=O)[C@H](CC(N)=O)NC(=O)[C@H](CCC(N)=O)NC1=O` (H-CYIQNCP-OH; disulfide 1-6), for which the Activity in assay [1] was 2.7 U/mg; in assay [6], 0.1 U/mg; in assay [2] it was 0.06 U/mg. Also, in assay [4], the outcome was inactive.
